Experiments:
[1] = target: T1, Voltage-gated L-type calcium channel (Rattus norvegicus, UniProt P22002+Q02485+P27732); assay: Inhibition of L-type calcium channel in endothelium-denuded Wistar rat aorta rings assessed as relaxation of 60 mM K+-induced contraction; conditions: for inhibition (INH): rat
[2] = target: T1, Voltage-gated L-type calcium channel; assay: Inhibition of L-type calcium channel in endothelium-denuded Wistar rat aorta rings assessed as relaxation of 30 mM K+-induced contraction
How it was run: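 Endothelium-denuded rat aorta rings, isometric tension, equilibrated 60 min in PSS gassed with 95% O2/5% CO2 (pH 7.4). Contracted with 0.3 μM phenylephrine, or 30 or 60 mM K+ (KCl replacing NaCl).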

[3] = target: T1, Voltage-gated L-type calcium channel; assay: Inhibition of L-type calcium channel in endothelium-denuded Wistar rat aorta rings assessed as relaxation of phenylephrine-induced contraction; conditions: for inhibition (INH): rat
[4] = target: T1, Voltage-gated L-type calcium channel; assay: Inhibition of L-type calcium channel in endothelium-denuded Wistar rat aorta rings depolarized with 60 mM K+ solution assessed as relaxation of Ca2+-induced contraction
How it was run: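 Endothelium-denuded rings stimulated with 60 mM K+ for 15 min, then washed 90 min in Ca2+-free PSS with 1 mM EGTA, and stores emptied with 0.3 μM phenylephrine. Depolarized in Ca2+-free 60 mM K+ PSS, then cumulative Ca2+ (0.03−3 mM). Test substance or vehicle present 30 min before and throughout.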

[5] = target: T1, Voltage-gated L-type calcium channel; assay: Inhibition of L-type calcium channel in endothelium-denuded Wistar rat aorta rings depolarized with 60 mM K+ solution assessed as relaxation of Ca2+-induced contraction at 12 and 40 uM in presence of 10 nM calcium channel agonist (S)-(-)Bay K 8644
How it was run: (§1)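 Following the cumulative Ca2+ (0.03−3 mM) curve in endothelium-denuded rings depolarized with Ca2+-free 60 mM K+ PSS, with compound or vehicle present from 30 min beforehand, 10 nM (S)-(−)-Bay K 8644 was added after the last Ca2+ addition. Tone expressed as % of the response to 60 mM K+; mean ± SE, n = 4−17.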

[6] = target: T1, Voltage-gated L-type calcium channel; assay: Inhibition of L-type calcium channel in Wistar rat aorta rings assessed as relaxation of phenylephrine-induced contraction in Ca2+ free medium
How it was run: (§2)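 Rings in Ca2+-free PSS with 1 mM EGTA for 15 min, then 30 min incubation with vehicle or alkaloid. Contraction to 10 μM phenylephrine reflects sarcoplasmic reticulum Ca2+ release; 3.5 mM Ca2+ is then re-added with phenylephrine still present to index Ca2+ influx. Washed 45 min and repeated at a higher concentration. Expressed as % of 0.3 μM phenylephrine contraction in PSS.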

[7] = target: T1, Voltage-gated L-type calcium channel; assay: Inhibition of L-type calcium channel in Wistar rat tail artery myocytes assessed as reduction in L-type Ba(2+) current at Vh of -50 mV; conditions: for inhibition (INH): rat
[8] = target: T1, Voltage-gated L-type calcium channel; assay: Inhibition of L-type calcium channel in endothelium-intact Wistar rat aorta rings assessed as relaxation of 0.3 uM phenylephrine-induced contraction
[9] = target: T1, Voltage-gated L-type calcium channel; assay: Inhibition of L-type calcium channel in endothelium-denuded Wistar rat aorta rings depolarized with 60 mM K+ solution assessed as relaxation of Ca2+-induced contraction at 43 and 128 uM in presence of 10 nM calcium channel agonist (S)-(-)Bay K 8644; how it was run: as §1
[10] = target: T1, Voltage-gated L-type calcium channel; assay: Inhibition of L-type calcium channel in Wistar rat aorta rings assessed as relaxation of phenylephrine-induced contraction in Ca2+ restored medium; how it was run: as §2

SMILES	pIC50 [1]	inhibition (INH) [1]	pIC50 [2]	pIC50 [3]	inhibition (INH) [3]	inhibition (INH) [4]	inhibition (INH) [5]	inhibition (INH) [6]	IC50 [7]	inhibition (INH) [7]	pIC50 [8]	inhibition (INH) [9]	inhibition (INH) [10]	inhibition (INH) ([8]; rat)
CSC(=O)N(C)CCc1c[nH]c2ccccc12	4.8	Dose-dependent effect	4.5	4.7	Dose-dependent effect	Dose-dependent effect	Not Active	Not Active	251 µM	Dose-dependent effect	4.4			
CSC(=O)NCCc1c[nH]c2ccccc12	4.1	Dose-dependent effect	3.9	4.3	Dose-dependent effect	Dose-dependent effect		Not Active			4.2	Not Active	Active	
COc1ccc(CCN(C)CCCC(C#N)(c2ccc(OC)c(OC)c2)C(C)C)cc1OC (stereo not given)		Dose-dependent effect			Dose-dependent effect					Dose-dependent effect				Dose-dependent effect
